Experimental data published in PubChem BioAssay AID720574 (Broad Institute, 2013).
About 140 (0.15%) of roughly 96,000 compounds were called active. This is one part of a sample in which actives are shown more often than they occur.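 The calls were made as follows: active = mean replicate inhibition above about 25%, with at least 55% of replicates also reaching it (limit read from the data, passing the limit was not always enough); inconclusive = only one of those two conditions met; inactive = neither condition met.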

These compounds were tested against Lysine-specific demethylase 4C (Homo sapiens) (UniProt Q9H3R0) (assay: KDM4C H3K9me3 demethylation inhibition – biochemical, single concentration HTS, primary screen (AID 720574)). Conditions: GST-KDM4C 2-372, H3K9me3 peptide, LANCE TR-FRET; at 12.5 µM; stronger effect = higher value.
How it was run: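 Test system – GST-tagged GASC-1 (JMJD2C) catalytic fragment, aa 2-372 · Medium – HEPES buffer, pH 7.5, plus ascorbate · Reagent – H3K9me3 peptide with Fe(II)/2OG · Compound – one test concentration per compound · Timing – 30 min reaction, 60 min detection, RT · Technique – TR-FRET with Eu antibody and ULight streptavidin, EDTA stop · Read-out basis – inhibition from TR-FRET ratio decrease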

Sequence of Lysine-specific demethylase 4C (Homo sapiens) (Q9H3R0 2-372 limits assumed): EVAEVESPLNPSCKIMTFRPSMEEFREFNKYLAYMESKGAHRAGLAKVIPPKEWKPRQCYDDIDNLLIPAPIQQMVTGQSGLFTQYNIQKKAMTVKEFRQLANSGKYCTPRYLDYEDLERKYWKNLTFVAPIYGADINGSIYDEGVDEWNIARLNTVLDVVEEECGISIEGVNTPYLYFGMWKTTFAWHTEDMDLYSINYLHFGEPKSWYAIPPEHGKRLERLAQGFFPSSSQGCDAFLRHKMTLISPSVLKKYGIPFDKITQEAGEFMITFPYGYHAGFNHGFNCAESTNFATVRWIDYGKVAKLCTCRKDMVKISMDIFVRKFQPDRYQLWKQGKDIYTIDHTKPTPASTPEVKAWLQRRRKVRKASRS

inhibition, inactive:
CO[C@@H]1CN(C)C(=O)c2cc(NC(=O)Nc3ccccc3F)ccc2OC[C@H](C)NC[C@H]1C 0.557%, CCC(=O)N1CC(=O)N2[C@H](CO)[C@@H](c3ccc(-c4ccc(C(=O)N(C)C)cc4)cc3)[C@@H]2C1 -0.23%, CN1C[C@@H]2[C@H](c3ccccc31)[C@@H](CO)N2C(=O)Nc1ccccc1 -1.64%, CCNC(=O)Nc1ccc2c(c1)C(=O)N(C)[C@H]1CC[C@@H](CC(=O)N[C@@H](C)c3ccccc3)O[C@H]1CO2 0.198%, O=C(C1CCOCC1)N1C[C@H]2[C@@H](c3ccccc31)[C@@H](CO)N2Cc1ccccc1 2.96%, COc1ccc2c3c(n(C)c2c1)[C@@H](CO)N(C(=O)Nc1ccc(F)cc1)CC31CN(C(=O)NC(C)C)C1 -0.434%, COc1ccc2c3c(n(C)c2c1)[C@@H](CO)N(C(=O)CN1CCOCC1)CC31CN(C(=O)CC2CC2)C1 -1.48%, C[C@H](CO)N1C[C@H](C)[C@@H](CN(C)C(=O)c2ccncc2)Oc2cc(/C=C/c3ccccc3)ccc2S1(=O)=O -4.23%, O=C(C[C@@H]1C[C@@H]2c3cc(NS(=O)(=O)c4ccccc4)ccc3O[C@@H]2[C@@H](CO)O1)NC1CCCCC1 -0.944%, CCCNC(=O)N(C)C[C@H]1Oc2cc(C#C[C@@H](C)O)ccc2S(=O)(=O)N([C@H](C)CO)C[C@H]1C 7.38%, O=C(NC1Cc2ccccc2C1)[C@H]1[C@H](CO)[C@H]2Cn3c(ccc(C4=CCCCC4)c3=O)[C@H]2N1CC1CC1 3.76%, C[C@@H]1CN([C@@H](C)CO)C(=O)c2cc(C#C[C@@H](C)O)cnc2O[C@H]1CN(C)CC1CCOCC1 4.17%, C[C@H]1CN([C@@H](C)CO)C(=O)c2cc(C#Cc3ccccc3F)cnc2O[C@@H]1CN(C)C(=O)C1CC1 -1.28%, COc1ccc(S(=O)(=O)Nc2ccc3c(c2)C(=O)N([C@@H](C)CO)C[C@H](C)[C@@H](CN(C)C(=O)NC(C)C)OCCCC[C@H](C)O3)cc1 0.601%, COc1ccccc1C(=O)Nc1ccc2c(c1)OC[C@@H](C)NC[C@H](C)[C@@H](OC)CN(C)C2=O -1.47%, COCC(=O)Nc1ccc2c(c1)[C@H]1C[C@@H](CC(=O)NCc3ccccc3F)O[C@H](CO)[C@H]1O2 1.67%, CCCC(=O)Nc1ccc2c(c1)C(=O)N(C)C[C@H](OC)[C@H](C)CN(C(=O)c1ccccn1)[C@H](C)CO2 0.027%, CO[C@H]1CN(C)C(=O)c2ccc(NS(=O)(=O)c3ccccc3)cc2OC[C@@H](C)N(Cc2nccs2)C[C@@H]1C 0.175%, CN(C)C(=O)[C@@H]1[C@@H](CO)[C@@H]2Cn3c(ccc(C4=CCCC4)c3=O)[C@H]1N2Cc1ccccn1 1.36%, COc1ccc(C#Cc2ccc([C@H]3[C@H]4CN(C(=O)c5ccncc5)CC(=O)N4[C@H]3CO)cc2)cc1 -3.07%, CO[C@H]1CN(C)C(=O)c2cc(NS(C)(=O)=O)ccc2OC[C@@H](C)N(C(=O)NC(C)C)C[C@@H]1C 1.54%, O=C(Nc1ccccc1F)N1CC(=O)N2[C@H](C1)[C@@H](c1ccc(C#CC3CC3)cc1)[C@@H]2CO 1.64%, O=C(Cc1ccccn1)N1CC(=O)N2[C@H](C1)[C@@H](c1ccc(-c3ccccc3)cc1)[C@@H]2CO 1.11%, COc1ccccc1S(=O)(=O)N[C@@H]1C=C[C@H](CC(=O)NCc2cccc(F)c2)O[C@H]1CO -0.0955%, CN(C)Cc1cn(CC[C@H]2CC[C@@H](NS(=O)(=O)c3ccccc3)[C@H](CO)O2)nn1 0.714%, C[C@H](CO)N1C[C@H](C)[C@@H](CN(C)C(=O)C2CC2)Oc2cc(C#CC(C)(C)O)ccc2S1(=O)=O -1.72%, CCCC(=O)Nc1ccc2c(c1)OC[C@H](C)N(C(=O)C1CCCC1)C[C@@H](C)[C@H](OC)CN(C)C2=O 0.661%, CCC(=O)N1[C@@H](CO)[C@@H](c2ccccc2)C12CN(C(=O)Cc1ccccc1)C2 7.87%, C[C@H](CO)N1C[C@H](C)[C@H](CN(C)CC2CCCCC2)OCCCC[C@H](C)Oc2ccc(NS(=O)(=O)c3ccc(F)cc3)cc2C1=O -1.51%, CO[C@H]1CN(C)C(=O)c2ccc(NC(=O)C3CC3)cc2OC[C@H](C)N(CCc2ccccc2)C[C@@H]1C 0.468%, CCCC(=O)Nc1ccc2c(c1)C(=O)N(C)[C@@H]1CC[C@H](CC(=O)NCCOC)O[C@H]1CO2 0.186%, CN(C)CC(=O)N1[C@@H](CO)[C@H](c2ccccc2)C12CN(C(=O)c1cccc(F)c1)C2 -0.471%, O=C(c1cnccn1)N1CC(=O)N2[C@H](C1)[C@@H](c1ccc(C#CC3CCCC3)cc1)[C@@H]2CO 7.28%, O=C(NCc1ccncn1)[C@@H]1[C@@H](CO)[C@@H]2Cn3c(ccc(-c4ccc(F)cc4)c3=O)[C@@H]2N1CC1CC1 12.7%, C[C@H](CO)N1C[C@H](C)[C@@H](CN(C)Cc2ccc(Oc3ccccc3)cc2)Oc2ccc(NS(=O)(=O)c3ccc(F)cc3)cc2CC1=O -2.45%, CS(=O)(=O)Nc1ccc2c(c1)[C@@H]1C[C@H](CC(=O)NCc3ccccn3)O[C@@H](CO)[C@@H]1O2 -0.895%, COc1cccc(-c2ccc([C@@H]3[C@@H](CO)N4C(=O)CN(C(=O)C5CCCCC5)C[C@H]34)cc2)c1 -0.874%, COc1ccccc1S(=O)(=O)N[C@@H]1CC[C@@H](CCn2cc(C3CCCCC3)nn2)O[C@H]1CO 0.124%, CC=Cc1ccc2n(c1=O)C[C@@H]1[C@@H](CO)[C@H](C(=O)N[C@H](C)c3ccccc3)N(C(=O)c3cnccn3)[C@H]21 (mixture of isomers) 0.423%, O=C(c1ccc2c(c1)OCO2)N1CC(=O)N2[C@H](C1)[C@@H](c1ccc(C#Cc3ccccc3)cc1)[C@@H]2CO -2.3%, CO[C@H]1CN(C)C(=O)c2ccc(NC(=O)NC(C)C)cc2OC[C@@H](C)N(C(=O)CN(C)C)C[C@H]1C 0.223%, O=C(c1ccncc1)N1C[C@@H]2[C@H](c3ccccc31)[C@H](CO)N2C(=O)c1ccncc1 -0.987%, O=C(CN1CCOCC1)N1CC(=O)N2[C@H](C1)[C@H](c1ccc(/C=C/c3ccccc3)cc1)[C@@H]2CO 0.257%, CC(=O)N1[C@H](CO)[C@@H](c2ccccc2)[C@@H]1CN(CC(C)C)C(=O)c1ccccn1 4.04%, Cc1noc(C)c1S(=O)(=O)N(C)C[C@H]1OCCCC[C@H](C)Oc2ccc(NS(=O)(=O)c3ccccc3)cc2C(=O)N([C@H](C)CO)C[C@@H]1C -0.427%, CCCN1C[C@@H](C)[C@@H](OC)CN(C)C(=O)c2cc(NC(=O)c3ccccc3)ccc2OC[C@H]1C -1.49%, COc1ccc(S(=O)(=O)N[C@H]2CC[C@H](CCn3cc(C(C)C)nn3)O[C@@H]2CO)cc1 0.0615%, O=C(C[C@H]1CC[C@@H]2[C@H](COC[C@H](O)CN2Cc2ccccc2F)O1)NC1CCC1 1.48%, CCCC#Cc1ccc([C@H]2[C@H](CO)N3C(=O)CN(C(=O)c4ccc(F)cc4)C[C@@H]23)cc1 0.883%, COc1ccccc1-c1cn(CC[C@@H]2CC[C@H](NC(=O)c3ccccc3F)[C@H](CO)O2)nn1 -1.5%, C/C=C/c1ccc([C@@H]2[C@@H](CO)N(C(=O)CN(C)C)C23CN(C(=O)C2CCCC2)C3)cc1 0.163%, CN(C)CC(=O)N[C@@H]1CC[C@@H](CCn2cc(C3CC3)nn2)O[C@H]1CO -0.3%, C[C@H]1CCCCO[C@@H](CN(C)C(=O)Nc2cccc3ccccc23)[C@@H](C)CN([C@@H](C)CO)C(=O)c2cc(NS(=O)(=O)c3cn(C)cn3)ccc2O1 -7.92%, CCNC(=O)C[C@@H]1CC[C@@H]2[C@H](COc3ccc(NS(=O)(=O)c4ccccc4C)cc3C(=O)N2C)O1 2.37%, CCCC(=O)N1CCC2(CC1)CN[C@H](CO)c1[nH]c3cc(OC)ccc3c12 -0.39%, COc1ccc(-c2cn(CC[C@H]3CC[C@@H](N)[C@H](CO)O3)nn2)cc1 -0.108%, CN(C)C(=O)C[C@@H]1CC[C@H](NC(=O)NC2CCCCC2)[C@@H](CO)O1 -0.283%, O=C(C[C@H]1C[C@H]2c3cc(NC(=O)C4CCOCC4)ccc3O[C@H]2[C@@H](CO)O1)NCCN1CCCCC1 1.06%, COCC(=O)Nc1ccc2c(c1)[C@@H]1C[C@H](CC(=O)NCc3ccc(-c4ccccc4)cc3)O[C@H](CO)[C@@H]1O2 -3.13%, CCS(=O)(=O)Nc1ccc2c(c1)C(=O)N(C)[C@H]1CC[C@@H](CC(=O)N3CCCCC3)O[C@H]1CO2 -0.234%, CCCN1C[C@H](C)[C@@H](OC)CN(C)C(=O)c2ccc(NC(=O)CC)cc2OC[C@@H]1C 2.58%, COCC(=O)N(C)C[C@H]1Oc2cc(C#C[C@@H](C)O)ccc2S(=O)(=O)N([C@H](C)CO)C[C@H]1C 0.918%, C[C@H]1CCCCO[C@H](CN(C)C(=O)Nc2ccc(F)cc2)[C@@H](C)CN([C@@H](C)CO)C(=O)c2cc(NC(=O)CCC(F)(F)F)ccc2O1 1.63%
